This note sets out measurements from ChEMBL document CHEMBL1770055, “Regioselective one pot synthesis of 3,3'-diindolylethylene derivatives and study of their cytotoxic activity” (Bioorg Med Chem Lett, 2011).

The subject of assay [1] is K562. Put plainly: Cytotoxicity against human K562 cells assessed as cell growth inhibition after 48 hrs by MTS-PMS assay. It is filed as functional, cell-based. To be noted: K562, 48 h. A digest of the protocol: (§1)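 Cells seeded at 5 × 10^4 per 200 µl and exposed to compounds at 0–100 µM, in triplicate, for 48 h at 37 °C, 5% CO2. MTS (2.0 mg/ml) and PMS (0.92 mg/ml) were mixed 10:1 and added, followed by 3 h at 37 °C. Absorbance (formazan) was read at 490 nm. Viability is expressed as % of untreated. IC50 was obtained by graphic extrapolation.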

For assay [2], the system named is U-937. Put plainly: Cytotoxicity against human U937 cells assessed as cell growth inhibition after 48 hrs by MTS-PMS assay. Conditions: U-937, 48 h. In kind it is functional, cell-based. A digest of the protocol:
as §1

Assay [3] concerns U-937. Description: Induction of apoptosis in human U937 cells assessed as apoptotic cells at 13.06 uM after 8 hrs using annexin V/propidium iodide staining by flow cytometry (reference value: 2.42%). In kind it is functional.
Assay [4] deals with U-937. Description: Induction of apoptosis in human U937 cells assessed as late apoptotic cells at 13.06 uM after 8 hrs using annexin V/propidium iodide staining by flow cytometry (reference value: 5.83%). It is filed as functional.
Assay [5] deals with U-937. Put plainly: Induction of apoptosis in human U937 cells assessed as pre-necrotic cells at 13.06 uM after 8 hrs using annexin V/propidium iodide staining by flow cytometry (reference value: 0.30%). It is filed as functional.

With `C=C(c1c(-c2ccccc2)[nH]c2ccccc12)c1c(-c2ccccc2)[nH]c2ccccc12`, the IC50 in assay [1] and in assay [2] was more than 100 µM throughout.

As to `C=C(c1c(-c2cccc(Cl)c2)[nH]c2ccccc12)c1c(-c2cccc(Cl)c2)[nH]c2ccccc12`, the IC50 in assay [1] turned out to be 40.3 µM; in assay [2] it was 46.9 µM.

In the case of `C=C(c1c(-c2ccc(Cl)cc2Cl)[nH]c2ccccc12)c1c(-c2ccc(Cl)cc2Cl)[nH]c2ccccc12`, the IC50 in assay [1] and in assay [2] was more than 100 µM in each case.

`C=C(c1c(-c2ccccc2OC)[nH]c2ccccc12)c1c(-c2ccccc2OC)[nH]c2ccccc12`: the IC50 in assay [1] is 92.6 µM; in assay [2], 71.6 µM.

Take `C=C(c1c(-c2ccc(OC)c(OC)c2)[nH]c2ccccc12)c1c(-c2ccc(OC)c(OC)c2)[nH]c2ccccc12`: the IC50 in assay [1] and in assay [2] was more than 100 µM throughout.

For the compound `C=C(c1c(-c2cccc(Br)c2)[nH]c2ccccc12)c1c(-c2cccc(Br)c2)[nH]c2ccccc12`, the IC50 in assay [1] and in assay [2] was more than 100 µM in each case.

For `ClC=C(c1c(-c2ccccc2)[nH]c2ccccc12)c1c(-c2ccccc2)[nH]c2ccccc12`, the Activity was 41% in assay [3], 11.68% in assay [4] and 1.3% in assay [5]. The figures for the 50% inhibitory concentration (IC50) in assay [1] and in assay [2] were 18.2 µM and 13.1 µM, respectively.
